Source: PubChem (Broad Institute)
The list is not random: actives were taken first. Their share in the collection is about 3.5%.
Cneo AK release: causes C. neoformans cell lysis; adenylate kinase release luminescence, 4 h; normalised: neutral wells 0, clomiphene wells 100; 360,000 tested, 0.2% active; AID 651654; lysis activity, % at 15 µM;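 active = mean lysis activity across replicates of at least 80%, whatever share of replicates individually reach that level; inactive = mean lysis activity below 80%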
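Material – Cryptococcus neoformans yeast cells · Quantity – 5 × 10^6 yeast cells/mL · Buffer or medium – YPD medium · Compound – single dose · Timing – 4 h static compound exposure, 37 °C, read 1 h post-reagent · Signal – adenylate kinase release luminescence · Read-out basis – lysis from increased AK signal · Benchmarks – Clomiphene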
Wnt act: activators of Wnt/beta-catenin signaling | 300,000 tested, 1.2% active | Wnt/beta-catenin reporter cell assay, activator, plate reader | activation, % at 9.35 µM; in the data active = activation above about 30%, passing the limit was not always enough; inconclusive = no clear call, values can overlap the other calls;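 note: 0% = neutral control wells and 100% = positive control wells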
esBAF inh: inhibitors of esBAF chromatin remodeling in mouse ES cells | 350,000 tested, 2% active | AID 602393 | Bmi1-luciferase knock-in reporter, 24 h; 100% = twice the neutral-well signal | reporter increase, % at 12.5 µM; in the data active = activation above about 40%; inconclusive = no clear call, values can overlap the other calls;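 note: 0% = median of the plate's neutral control wells and 100% = double that signal; a rise in the Bmi1 reporter signal indicates esBAF inhibition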
ERAP1 inh: ERAP1 (human) enzyme inhibition; Q9NZ08; recombinant ERAP1, Leu-AMC fluorescence, 60 min; inhibition, % at 10.7 µM; 340,000 tested, 0.15% active;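 active = mean replicate inhibition of at least 30%, or all replicates individually reaching that 30% level; inactive = mean below 30% and not every replicate reaching it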;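 note: 0% = neutral control wells and 100% = L-leucinethiol positive control wells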
MITF act: increases MITF-driven TRPM1 promoter luciferase signal; SK-MEL-5 TRPM1-promoter luciferase, 24 h; % of positive control, neutral wells = 0; activation, % at 12.5 µM; 300,000 tested, 0.75% active; AID 588334;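 active = mean activation of at least 80% with every replicate also reaching 80%; inconclusive = mean reaches 80% but some replicate falls short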;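 note: 0% = neutral control wells and 100% = parthenolide positive control wells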
Env fusion inh: blocks HIV Env-driven cell-cell fusion; HeLa-JRFL Env/CEM21 cell fusion, luciferase; inhibition, % at 12.3 µM; 360,000 tested, 1.1% active;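 active = mean replicate inhibition score of at least 50 and every replicate individually at or above 50; inconclusive = only one of the two criteria met; inactive = mean below 50 and not all replicates reaching 50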;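 note: 0% = plate neutral controls and 100% = maraviroc near 300 nM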
Starred values were filed as active, the others as inactive; i = inactive; ? = inconclusive; . = no result shown; [ ] = another dose, or the depositor's remark.

SMILES	Cneo AK release	Wnt act	esBAF inh	ERAP1 inh	MITF act	Env fusion inh
O=C(NC1CCCC1)C1CCCN1C(=O)Nc1ccccc1 (stereo unspecified)	1	2	1	.	.	-1
COC(=O)c1ccccc1NC(=O)c1ccc2c(c1)OCCCO2	-16	9	26	3	27	-21
CCC1CCCCN1C(=O)CSc1nnc(-c2ccco2)o1 (stereo unspecified)	-1	47*	9	.	47	-1
C[C@H](CO)N1C[C@H](C)[C@H](CN(C)C(=O)Nc2ccc(F)cc2)Oc2ncc(C#CCN(C)C)cc2C1=O	0	.	1	0	.	-5[16.7 µM]
CCCN(CCC)c1nc(-c2ccccn2)nc2ccccc12	3	-11	-27	2	-43	71*
Nc1nc(-c2c[nH]c3ccccc23)cs1	-2	3	-1	.	17	-101
CN(C(=O)c1cccc(NC(=O)Cc2cccc(NC(=O)C3CCCN(C(=O)C4CCCC4)C3)c2)c1)C1CCC1 (stereo unspecified)	1	-1	-1	4	-10	14
COc1ccc(S(=O)(=O)N(C)C[C@H]2Oc3ccc(NS(=O)(=O)c4ccc(F)cc4)cc3CC(=O)N([C@H](C)CO)C[C@@H]2C)cc1	.	.	2	3	.	3[16.7 µM]
CC(=O)c1ccc(N=Nc2ccc(N)cc2)cc1	17	34*	-39	2	15	-64
COc1ccccc1NC(=O)N1C[C@@H](O)COC[C@@H]2O[C@H](CC(=O)NCCc3ccccc3)CC[C@H]21	-1	.	-7	0	.	.
O=C(Nc1cccc(F)c1)c1cc(S(=O)(=O)N2CCC(C(=O)O)CC2)ccc1F	-2	.	1	.	-2	77*
O=C(Nc1ccc(F)c(Cl)c1)c1ccccc1	-6	?	70*	.	72	-22
CC(C)(C)n1ncc2c(=O)n(CC(=O)NC3CCCCC3)cnc21	2	.	44*	.	53	.
Clc1ccc(OCCn2cnc3ccccc32)c(Cl)c1	1	.	71*	.	73	.
O=C(COc1ccc2c(c1)CCC2)Nc1ccccn1	-10	12	51*	0	-50	.
CO[C@@H]1CN(C)C(=O)c2cc(NC(=O)c3cccc(F)c3)ccc2OC[C@H](C)N(C(C)=O)C[C@H]1C	.	.	5	.	.	.
Cc1ccc(-n2nnnc2-c2cccc(C)c2)cc1	.	-2	.	-2	2	2
CCCc1nc2oc3ccccc3c(=O)c2c(=O)n1-c1ccc(C)cc1	-1	49*	.	6	.	-119
C[C@@]12C(=O)N(Cc3ccco3)CC(=O)N1[C@H]1c3ccccc3OC[C@@H]1[C@@H]2c1ccccc1	0	-3	-11	-2	3	84*
C[C@@H]1CN([C@H](C)CO)C(=O)CCCn2nncc2CO[C@H]1CN(C)CC1CCCCC1	-2	.	2	1	.	.
O=C(c1cccnc1)N1CC[C@H]2[C@H](CO)Nc3ccc(-c4ccccc4)cc3[C@H]21	1	.	-4	-1	.	.
FC(F)Oc1ccc(C2N=C(c3ccccc3)NO2)cc1 (stereo unspecified)	-2	34*	.	-4	117*	-111
Cn1c(CSc2nc3ccccc3s2)n[nH]c1=S	.	0	-20	.	.	-27
Cc1cc2sc3nc(=O)n(-c4ccccc4)c(=O)n3c2cc1C	.	71*	.	.	.	-51
CC(C)(C)c1ccc(C(=O)N/N=C/c2cccc(Cl)c2)cc1	-5	?	54*	.	.	-27
N=c1c(C(=O)NCC2CCCO2)cc2c(=O)n3ccccc3nc2n1C1CCCC1 (stereo unspecified)	-2	-2	-1	i	9	2
Cc1cccc(-n2cnc3cc(C(=O)N4CCCCC4)ccc32)c1	-4	11	44*	.	27	-12
N/C(=N\OC(=O)c1ccc(Cl)cc1Cl)c1cccnc1	.	32*	5	.	24	-150
